Test results as given in ChEMBL document CHEMBL3046492, “Synthesis, insecticidal, and acaricidal activities of novel 2-aryl-pyrrole derivatives containing ester groups” (2008).
Values after ≈ are worked out from the molar mass of the structure shown.

How the values were obtained:
Assay type in all cases: functional
[1] = system: Tetranychus cinnabarinus; experiment: Acaricidal activity against adult Tetranychus cinnabarinus (carmine spider mite) in sieva bean plants assessed as mortality at 50 mg/kg treated for 3 secs measured after 2 days; details: 48 h
[2] = system: Tetranychus cinnabarinus; experiment: Acaricidal activity against adult Tetranychus cinnabarinus (carmine spider mite) in sieva bean plants assessed as mortality at 100 mg/kg treated for 3 secs measured after 2 days; details: 48 h
[3] = system: Tetranychus cinnabarinus; experiment: Acaricidal activity against adult Tetranychus cinnabarinus (carmine spider mite) in sieva bean plants assessed as mortality at 200 mg/kg treated for 3 secs measured after 2 days; details: 48 h
[4] = system: Culex pipiens pallens; experiment: Insecticidal activity against fourth-instar larval stage of Culex pipiens pallens (mosquito) assessed as mortality at 0.10 mg/kg at 25 +/-1 degC after 2 days; details: 48 h
Outline: (§1)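 Test solutions were prepared by adding 1 mL of each concentrated dilution to 99 mL water. Bioassays were run at 25 ± 1 °C on laboratory-reared insects.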

[5] = system: Culex pipiens pallens; experiment: Insecticidal activity against fourth-instar larval stage of Culex pipiens pallens (mosquito) assessed as mortality at 0.25 mg/kg at 25 +/-1 degC after 2 days; details: 48 h; outline: as §1
[6] = system: Culex pipiens pallens; experiment: Insecticidal activity against fourth-instar larval stage of Culex pipiens pallens (mosquito) assessed as mortality at 0.50 mg/kg at 25 +/-1 degC after 2 days; details: 48 h; outline: as §1
[7] = system: Mythimna separata; experiment: Insecticidal activity against fourth-instar larval stage of Mythimna separata (Oriental armyworm) in compound pretreated corn leaves assessed as mortality at 5 mg/kg at 25 +/-1 degC measured after 2 days
[8] = system: Mythimna separata; experiment: Insecticidal activity against fourth-instar larval stage of Mythimna separata (Oriental armyworm) in compound pretreated corn leaves assessed as mortality at 10 mg/kg at 25 +/-1 degC measured after 2 days
[9] = system: Mythimna separata; experiment: Insecticidal activity against fourth-instar larval stage of Mythimna separata (Oriental armyworm) in compound pretreated corn leaves assessed as mortality at 20 mg/kg at 25 +/-1 degC measured after 2 days
[10] = system: Plutella xylostella; experiment: Insecticidal activity against second-instar larval stage of Plutella xylostella (diamondback moth) in fresh cabbage leaves assessed as mortality treated for 15 secs before larval infestation by leaf disk assay; details: foliar
[11] = system: Tetranychus cinnabarinus; experiment: Toxic ratio, ratio of Chlorfenapyr LC50 to compound LC50 for adult two spot Tetranychus cinnabarinus (carmine spider mite) measured after 24 hr by slide immersion method
[12] = system: Tetranychus cinnabarinus; experiment: Acaricidal activity against adult two spot Tetranychus cinnabarinus (carmine spider mite) assessed as mortality at 25 +/-2 degC treated for 10 secs measured after 24 hr by slide immersion method
Outline: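 Thirty adult female mites were fixed dorsally on double-sided tape on a slide with a small brush. Slides were immersed and shaken for 10 s in diluted test solution, and excess liquid was removed. Slides were then held at 25 ± 2 °C in a Petri dish with moist filter paper. Dead mites were counted at 24 h. There were 3 replicates of 30 mites each, with chlorfenapyr as standard. LC50 was obtained by Finney probit analysis.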

[13] = system: Aphis fabae; experiment: Toxic ratio, ratio of Chlorfenapyr LC50 to compound LC50 for apterous adult stage of Aphis fabae (black bean aphids) measured after 48 hr
[14] = system: Aphis fabae; experiment: Insecticidal activity against apterous adult stage of Aphis fabae (black bean aphids) in soybean tender shoots assessed as mortality treated for 5 secs measured after 48 hr
Outline: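 This was a slightly modified FAO dip test. Soybean tender shoots carrying 40-60 healthy apterous adult aphids were dipped in diluted compound for 5 s. Excess fluid was removed, and shoots were kept in a conditioned room. Mortality was scored at 48 h, with testing at 25 ± 1 °C.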

[15] = system: Nephotettix cincticeps; experiment: Toxic ratio, ratio of Chlorfenapyr LC50 to compound LC50 for third-instar larval stage of Nephotettix cincticeps (green rice leafhopper) measured after 48 hr by seedling-dipping method
[16] = system: Nephotettix cincticeps; experiment: Insecticidal activity against third instar larval stage of Nephotettix cincticeps (green rice leafhopper) in rice seedlings assessed as mortality treated for 15 secs before larval infestation measured after 48 hr by seedling-dipping method
[17] = system: Plutella xylostella; experiment: Toxic ratio, ratio of Chlorfenapyr LC50 to compound LC50 for second-instar larval stage of Plutella xylostella (diamondback moth) by leaf disk assay

N#Cc1c(Br)c(C(F)(F)F)n(COC=O)c1-c1ccc(Cl)cc1
mortality at 50 mg/kg [1]: 82%
mortality at 100 mg/kg [2]: 89%
mortality at 200 mg/kg [3]: 100%
mortality at 0.1 mg/kg [4]: 50%
mortality at 0.25 mg/kg [5]: 100%
mortality at 0.5 mg/kg [6]: 100%
mortality at 5 mg/kg [7]: 0%
mortality at 10 mg/kg [8]: 100%
mortality at 20 mg/kg [9]: 100%

CCC(=O)OCn1c(-c2ccc(Cl)cc2)c(C#N)c(Br)c1C(F)(F)F
mortality at 50 mg/kg [1]: 88%
mortality at 100 mg/kg [2]: 92%
mortality at 200 mg/kg [3]: 100%
mortality at 0.1 mg/kg [4]: 100%
mortality at 0.25 mg/kg [5]: 100%
mortality at 0.5 mg/kg [6]: 100%
mortality at 5 mg/kg [7]: 0%
mortality at 10 mg/kg [8]: 90%
mortality at 20 mg/kg [9]: 100%

N#Cc1c(Br)c(C(F)(F)F)n(COC(=O)c2ccc([N+](=O)[O-])cc2)c1-c1ccc(Cl)cc1
mortality at 50 mg/kg [1]: 92%
mortality at 100 mg/kg [2]: 93%
mortality at 200 mg/kg [3]: 95%
mortality at 0.1 mg/kg [4]: 20%
mortality at 0.25 mg/kg [5]: 60%
mortality at 0.5 mg/kg [6]: 100%
mortality at 5 mg/kg [7]: 0%
mortality at 10 mg/kg [8]: 50%
mortality at 20 mg/kg [9]: 100%

CCCC(=O)OCn1c(-c2ccc(Cl)cc2)c(C#N)c(Br)c1C(F)(F)F
mortality at 50 mg/kg [1]: 100%
mortality at 100 mg/kg [2]: 100%
mortality at 200 mg/kg [3]: 100%
mortality at 0.1 mg/kg [4]: 100%
mortality at 0.25 mg/kg [5]: 100%
mortality at 0.5 mg/kg [6]: 100%
mortality at 5 mg/kg [7]: 0%
mortality at 10 mg/kg [8]: 100%
mortality at 20 mg/kg [9]: 100%

CC(C)CC(=O)OCn1c(-c2ccc(Cl)cc2)c(C#N)c(Br)c1C(F)(F)F
LC50 [10]: 1.88 mg/L (≈ 4.05 µM)
RatioLC50 [11]: 2.65
LC50 [12]: 0.43 mg/L (≈ 0.927 µM)
mortality at 50 mg/kg [1]: 100%
mortality at 100 mg/kg [2]: 100%
mortality at 200 mg/kg [3]: 100%
mortality at 0.1 mg/kg [4]: 100%
mortality at 0.25 mg/kg [5]: 100%
mortality at 0.5 mg/kg [6]: 100%
mortality at 5 mg/kg [7]: 0%
mortality at 10 mg/kg [8]: 100%
mortality at 20 mg/kg [9]: 100%
RatioLC50 [13]: 0.69
LC50 [14]: 17.8 mg/L (≈ 38.5 µM)
RatioLC50 [15]: 0.79
LC50 [16]: 34.1 mg/L (≈ 73.6 µM)
RatioLC50 [17]: 0.97

CCOC(=O)OCn1c(-c2ccc(Cl)cc2)c(C#N)c(Br)c1C(F)(F)F
mortality at 50 mg/kg [1]: 84%
mortality at 100 mg/kg [2]: 89%
mortality at 200 mg/kg [3]: 100%
mortality at 0.1 mg/kg [4]: 100%
mortality at 0.25 mg/kg [5]: 100%
mortality at 0.5 mg/kg [6]: 100%
mortality at 5 mg/kg [7]: 0%
mortality at 10 mg/kg [8]: 90%
mortality at 20 mg/kg [9]: 100%

Cc1ccc(C(=O)OCn2c(-c3ccc(Cl)cc3)c(C#N)c(Br)c2C(F)(F)F)cc1
mortality at 50 mg/kg [1]: 100%
mortality at 100 mg/kg [2]: 100%
mortality at 200 mg/kg [3]: 100%
mortality at 0.1 mg/kg [4]: 100%
mortality at 0.25 mg/kg [5]: 100%
mortality at 0.5 mg/kg [6]: 100%
mortality at 5 mg/kg [7]: 0%
mortality at 10 mg/kg [8]: 100%
mortality at 20 mg/kg [9]: 100%

CC(Oc1cccc(Cl)c1)C(=O)OCn1c(-c2ccc(Cl)cc2)c(C#N)c(Br)c1C(F)(F)F (stereo unspecified)
mortality at 50 mg/kg [1]: 93%
mortality at 100 mg/kg [2]: 93%
mortality at 200 mg/kg [3]: 98%
mortality at 0.1 mg/kg [4]: 100%
mortality at 0.25 mg/kg [5]: 100%
mortality at 0.5 mg/kg [6]: 100%
mortality at 5 mg/kg [7]: 0%
mortality at 10 mg/kg [8]: 45%
mortality at 20 mg/kg [9]: 100%

N#Cc1c(Br)c(C(F)(F)F)n(COC(=O)c2ccccc2)c1-c1ccc(Cl)cc1
mortality at 50 mg/kg [1]: 100%
mortality at 100 mg/kg [2]: 100%
mortality at 200 mg/kg [3]: 100%
mortality at 0.1 mg/kg [4]: 10%
mortality at 0.25 mg/kg [5]: 20%
mortality at 0.5 mg/kg [6]: 100%
mortality at 5 mg/kg [7]: 0%
mortality at 10 mg/kg [8]: 60%
mortality at 20 mg/kg [9]: 100%

CCOCn1c(-c2ccc(Cl)cc2)c(C#N)c(Br)c1C(F)(F)F [CHLORFENAPYR]
LC50 [10]: 1.82 mg/L (≈ 4.46 µM)
RatioLC50 [11]: 1
LC50 [12]: 1.14 mg/L (≈ 2.8 µM)
mortality at 50 mg/kg [1]: 93%
mortality at 100 mg/kg [2]: 97%
mortality at 200 mg/kg [3]: 100%
mortality at 0.1 mg/kg [4]: 100%
mortality at 0.25 mg/kg [5]: 100%
mortality at 0.5 mg/kg [6]: 100%
mortality at 5 mg/kg [7]: 0%
mortality at 10 mg/kg [8]: 100%
mortality at 20 mg/kg [9]: 100%
RatioLC50 [13]: 1
LC50 [14]: 12.2 mg/L (≈ 30 µM)
RatioLC50 [15]: 1
LC50 [16]: 26.8 mg/L (≈ 65.8 µM)
RatioLC50 [17]: 1

Cc1cccc(OC(C)C(=O)OCn2c(-c3ccc(Cl)cc3)c(C#N)c(Br)c2C(F)(F)F)c1 (stereo unspecified)
mortality at 50 mg/kg [1]: 96%
mortality at 100 mg/kg [2]: 98%
mortality at 200 mg/kg [3]: 100%
mortality at 0.1 mg/kg [4]: 100%
mortality at 0.25 mg/kg [5]: 100%
mortality at 0.5 mg/kg [6]: 100%
mortality at 5 mg/kg [7]: 0%
mortality at 10 mg/kg [8]: 40%
mortality at 20 mg/kg [9]: 100%

CC(Oc1ccc(C(C)(C)C)cc1)C(=O)OCn1c(-c2ccc(Cl)cc2)c(C#N)c(Br)c1C(F)(F)F (stereo unspecified)
mortality at 50 mg/kg [1]: 94%
mortality at 100 mg/kg [2]: 96%
mortality at 200 mg/kg [3]: 100%
mortality at 0.1 mg/kg [4]: 100%
mortality at 0.25 mg/kg [5]: 100%
mortality at 0.5 mg/kg [6]: 100%
mortality at 5 mg/kg [7]: 0%
mortality at 10 mg/kg [8]: 30%
mortality at 20 mg/kg [9]: 80%

COc1cccc(C(=O)OCn2c(-c3ccc(Cl)cc3)c(C#N)c(Br)c2C(F)(F)F)c1
mortality at 50 mg/kg [1]: 50%
mortality at 100 mg/kg [2]: 65%
mortality at 200 mg/kg [3]: 100%
mortality at 0.1 mg/kg [4]: 50%
mortality at 0.25 mg/kg [5]: 65%
mortality at 0.5 mg/kg [6]: 100%
mortality at 5 mg/kg [7]: 0%
mortality at 10 mg/kg [8]: 90%
mortality at 20 mg/kg [9]: 100%

N#Cc1c(Br)c(C(F)(F)F)n(COC(=O)c2ccc(Cl)cc2)c1-c1ccc(Cl)cc1
mortality at 50 mg/kg [1]: 100%
mortality at 100 mg/kg [2]: 100%
mortality at 200 mg/kg [3]: 100%
mortality at 0.1 mg/kg [4]: 10%
mortality at 0.25 mg/kg [5]: 20%
mortality at 0.5 mg/kg [6]: 100%
mortality at 5 mg/kg [7]: 10%
mortality at 10 mg/kg [8]: 100%
mortality at 20 mg/kg [9]: 100%

CCCCC(=O)OCn1c(-c2ccc(Cl)cc2)c(C#N)c(Br)c1C(F)(F)F
mortality at 50 mg/kg [1]: 100%
mortality at 100 mg/kg [2]: 100%
mortality at 200 mg/kg [3]: 100%
mortality at 0.1 mg/kg [4]: 100%
mortality at 0.25 mg/kg [5]: 100%
mortality at 0.5 mg/kg [6]: 100%
mortality at 5 mg/kg [7]: 0%
mortality at 10 mg/kg [8]: 100%
mortality at 20 mg/kg [9]: 100%
